This note sets out measurements from ChEMBL document CHEMBL1153167, “Gastroprotective flavonoid constituents from Oroxylum indicum Vent” (Bioorg Med Chem Lett, 2010).

What all share (type): functional, organism-based
What all share (set-up): dose 25 mg/kg

Assay [1] concerns Rattus norvegicus. The assay can be described thus: Gastroprotective activity against ethanol-induced ulceritis in 48 hrs fasted Wistar rat at 25 mg/kg, po pretreated 1 hr before ethanol challenge followed by pylorus ligation measured after 4 hrs. In a few lines:
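Rats fasted 48 h, six per group, were dosed orally. Ethanol was given intragastrically 1 h later. One hour after the ethanol, the pylorus was ligated under anesthesia. Animals were killed 4 h after ligation and ulcers were indexed. Read-out is % protection, mean ± SD.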

Assay [2] has as its system Rattus norvegicus. The assay can be described thus: Gastroprotective activity against aspirin-induced ulceritis in Wistar rat at 25 mg/kg, po pretreated 5 days before aspirin challenge measured after 24 hrs of fasting. In outline:
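Rats, six per group, were dosed with test sample for five days, then given aspirin 200 mg/kg body weight suspended in 1% Tween-80. They were fasted 24 h and killed by cervical dislocation. Stomachs were opened along the greater curvature, washed with lukewarm saline and scored for ulcer index under a dissecting microscope. Read-out is % protection, mean ± SD.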

Assay [3] relates to Rattus norvegicus. Kind of assay: Gastroprotective activity against cold restraint-induced ulceritis in Wistar rat at 25 mg/kg, po pretreated before cold restraination measured after 2 hrs. In outline: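 After the oral dose, rats (six per group) were restrained at 4 °C for 2 h. The stomach was then opened along the greater curvature and severity was scored as mean ulcer index. Read-out is % protection, mean ± SD.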

Assay [4] concerns Rattus norvegicus. Kind of assay: Gastroprotective activity against pylorus ligation-induced ulcer in 48 hrs fasted Wistar rat at 25 mg/kg rat pretreated 1 hr before pylorus ligation measured after 4 hrs. In outline: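 Rats fasted 48 h, six per group, were dosed as a 1% Tween-80 suspension at 1 mL per rat. After 1 h the pylorus was ligated under anesthesia. Animals were killed 4 h after ligation for evaluation. Read-out is % protection, mean ± SD.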

Structures are written as SMILES. Active and inactive are the calls of the source. The calls are words filed in the database; no cut-off is given here.

Take `COc1c(O)cc2c(c1O)C(=O)C[C@@H](c1ccccc1)O2`: the result in assay [1], in assay [2], in assay [3] and in assay [4] was Active.

As for `COc1cc(O)c2c(=O)cc(-c3ccccc3)oc2c1`, the result in assay [1], in assay [2], in assay [3] and in assay [4] was inactive.

Take `COc1cc(O)c2c(=O)cc(-c3c(OC)cccc3O[C@H]3O[C@@H](CO)[C@H](O)[C@@H](O)[C@@H]3O)oc2c1`: the result in assay [1], in assay [2], in assay [3] and in assay [4] was inactive.

Consider `COc1ccc(-c2cc(=O)c3c(O)cc(OC)cc3o2)cc1`, for which the outcome in assay [1], in assay [2], in assay [3] and in assay [4] was inactive.

Regarding `COc1c(O)cc2oc(-c3ccccc3)cc(=O)c2c1O`, the result in assay [1], in assay [2], in assay [3] and in assay [4] was Active.

On to `O=c1cc(-c2ccccc2)oc2cc(O)cc(O)c12`, for which the result in assay [1], in assay [2], in assay [3] and in assay [4] was Active.
